Reference: ChEMBL document CHEMBL1131493, “Inhibitors of farnesyl protein transferase. 4-Amido, 4-carbamoyl, and 4-carboxamido derivatives of 1-(8-chloro-6,11-dihydro-5H-benzo[5,6]- cyclohepta[1,2-b]pyridin-11-yl)piperazine and 1-(3-bromo-8-chloro-6,11- dihydro-5H-benzo[5,6]cyclohepta[1,2-b]pyridin-11-yl)piperazine” (J Med Chem, 1998)

Columns and labels:
[1] = In vivo antitumor efficacy peroral dose of 25 mg/kg expressed as duration for which compound was present above IC50; type: ADME, organism-based; parameters: dose 25 mg/kg, route oral; conditions: po
Summary of the method: (§1)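 Serum pharmacokinetics in nude mice or cynomolgus monkeys after oral (po) or iv dosing. Compounds were given as hydrochloride salts in 20% HPβCD unless otherwise noted. Other formulations were the hydrochloride salt in saline, the micronized free base in 20% HPβCD or corn oil (po) with saline for iv, or the hydrochloride salt in 0.4% methyl cellulose (po).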

[2] = Maximal plasma concentration in nude mice after 25 mg/kg oral dose; type: ADME, organism-based; parameters: dose 25 mg/kg, route oral; conditions: mouse; summary of the method: as §1
[3] = In vivo antitumor efficacy expressed as plasma area under the curve 0.4 hr after iv dose of 25 mg/kg in nude mice; type: ADME, organism-based; parameters: time < 0.4 hr, dose 25 mg/kg, route intravenous; summary of the method: as §1
[4] = target: geranylgeranyltransferase type-I (Rattus norvegicus, UniProt P53610+Q04631); assay: Inhibition of rat Geranylgeranyl transferase (GGPT); type: protein-complex assay
[5] = In vivo antitumor efficacy expressed as plasma area under the curve 0.4 hr after a peroral dose of 25 mg/kg in nude mice; type: ADME, organism-based; parameters: time < 0.4 hr, dose 25 mg/kg, route oral; conditions: mouse, po; summary of the method: as §1
[6] = In vivo antitumor efficacy in nude mice by injecting a dose of 25 mg/kg iv and serum half-life was determined; type: ADME, organism-based; parameters: dose 25 mg/kg, route intravenous; conditions: mouse; summary of the method: as §1
[7] = Oral bioavailability in mouse (nude) (dose of 25 mg/kg); type: ADME, organism-based; conditions: in vivo; summary of the method: as §1
[8] = In vivo antitumor efficacy in cynomolgus monkeys 0-48 hr after peroral dose of 5 mg/kg expressed as Area under the curve; type: ADME, organism-based, Macaca fascicularis; parameters: time < 48 hr, dose 5 mg/kg, route oral; conditions: cynomolgus monkey, po; summary of the method: as §1
[9] = tested on: Mus musculus; assay: In vivo antitumor efficacy after peroral dose of 10 mg/kg in mice expressed as duration for which compound was present above IC50; type: ADME, organism-based; parameters: dose 10 mg/kg, route oral; conditions: po; summary of the method: as §1
[10] = In vivo antitumor efficacy in nude mice after peroral dose of 10 mg/kg expressed as Area under the curve; type: ADME, organism-based; parameters: dose 10 mg/kg, route oral; conditions: mouse, po; summary of the method: as §1
[11] = Bioavailability in cynomolgus monkey (dose 5 mg/kg i.v.); type: ADME, organism-based, Macaca fascicularis; conditions: in vivo, iv; summary of the method: as §1
[12] = In vivo antitumor efficacy in cynomolgus monkeys 0-48 hr after iv dose of 5 mg/kg expressed as Area under the curve; type: ADME, organism-based, Macaca fascicularis; parameters: time < 48 hr, dose 5 mg/kg, route intravenous; conditions: cynomolgus monkey; summary of the method: as §1
[13] = tested on: Cynomolgus monkey; assay: (§2) Maximal plasma concentration in cynomolgus monkeys after 10 mg/kg oral dose; type: ADME, organism-based, Macaca fascicularis; parameters: dose 10 mg/kg, route oral; conditions: in vivo; summary of the method: as §1
[14] = as §2; type: ADME, organism-based, Macaca fascicularis; parameters: dose 10 mg/kg, route oral; conditions: cynomolgus monkey, plasma; summary of the method: as §1
[15] = In vivo antitumor efficacy in nude mice 0-24 hr after peroral dose of 25 mg/kg expressed as Area under the curve; type: ADME, organism-based; parameters: time < 24 hr, dose 25 mg/kg, route oral; conditions: nude, mouse, po; summary of the method: as §1
[16] = In vivo antitumor efficacy in cynomolgus monkeys by injecting a dose of 5 mg/kg, as HCl salt in saline solution,i/v and the serum half-life was determined; type: ADME, organism-based, Macaca fascicularis; parameters: dose 5 mg/kg; conditions: cynomolgus monkey, iv; summary of the method: as §1
[17] = tested on: Mus musculus; assay: In vivo antitumor efficacy after peroral dose of 25 mg/kg in mice expressed as duration for which compound was present above IC50; type: ADME, organism-based; parameters: dose 25 mg/kg, route oral; conditions: po; summary of the method: as §1
[18] = In vivo antitumor efficacy in nude mice 0-24 hr after iv dose of 25 mg/kg expressed as Area under the curve; type: ADME, organism-based; parameters: time < 24 hr, dose 25 mg/kg, route intravenous; conditions: mouse; summary of the method: as §1
[19] = In vivo antitumor efficacy in cynomolgus monkeys 0-48 hr after peroral dose of 10 mg/kg expressed as Area under the curve; type: ADME, organism-based, Macaca fascicularis; parameters: time < 48 hr, dose 10 mg/kg, route oral; conditions: cynomolgus monkey, po; summary of the method: as §1
[20] = tested on: Cynomolgus monkey; assay: In vivo antitumor efficacy after peroral dose of 10 mg/kg in cynomolgus monkeys expressed as duration for which compound was present above IC50; type: ADME, organism-based, Macaca fascicularis; parameters: dose 10 mg/kg, route oral; conditions: po; summary of the method: as §1
[21] = Maximal plasma concentration in cynomolgus monkeys after 5 mg/kg oral dose; type: ADME, organism-based, Macaca fascicularis; parameters: dose 5 mg/kg, route oral; conditions: cynomolgus monkey; summary of the method: as §1

SMILES: O=C(Cc1ccncc1)N1CCN(C2c3ccc(Cl)cc3CCc3cccnc32)CC1 (stereo unspecified)
- Time above IC50 [1]: 1 h
- Cmax [2]: 900 nM
- AUC at 0.4 h [3]: 1800 ng·h/mL
- IC50 [4]: > 46 µM
- AUC at 0.4 h [5]: 240 ng·h/mL
- half-life [6]: 0.2 h
- bioavailability [7]: 13%

SMILES: O=C(Cc1cc[n+]([O-])cc1)N1CCN(C2c3ccc(Cl)cc3CCc3cc(Br)cnc32)CC1 (stereo unspecified)
- Time above IC50 [1]: 6 h
- AUC at 48 h [8]: 9400 ng·h/mL
- Time above IC50 [9]: 24 h
- AUC [10]: 16700 ng·h/mL
- Cmax [2]: 10000 nM
- bioavailability [11]: 38.5%
- AUC at 48 h [12]: 24400 ng·h/mL
- Cmax [13]: 3000 nM
- Cmax [14]: 5700 nM
- AUC at 24 h [15]: 19600 ng·h/mL
- half-life [16]: 2.6 h
- Time above IC50 [17]: 7 h
- AUC at 24 h [18]: 23400 ng·h/mL
- AUC at 48 h [19]: 35600 ng·h/mL
- IC50 [4]: > 38 µM
- Time above IC50 [20]: 24 h
- Cmax [21]: 1200 nM
- half-life [6]: 1.2 h
- bioavailability [7]: 84%
